The text below walks through data of ChEMBL document CHEMBL1909632, “New aldehyde and vinylsulfone proteasome inhibitors for targeted melanoma therapy” (Eur J Med Chem, 2011).

SMILES strings stand for the structures. Peptide text beside a SMILES is read from it. * marks the point of attachment. Cbz = O=C(OCc1ccccc1)*

Data set [1] is described as follows: Ratio of drug level in tumor to blood in mouse. The class given is ADME, organism-based.
The nature of data set [2]: Drug uptake in tumor of mouse xenografted with mouse B16 cells assessed per gram of tissue after 15 mins. In kind it is ADME, Neoplasm. The settings on record: in vivo, 0.25 h.
Data set [3] is described as follows: Drug uptake in tumor of mouse xenografted with mouse B16 cells assessed per gram of tissue after 3 hrs. Conditions: in vivo. The class given is ADME, Neoplasm.
A short description of data set [4]: Drug uptake in tumor of mouse xenografted with mouse B16 cells after 6 hrs. The class given is ADME, Neoplasm. Conditions: in vivo.
Data set [5] in a line: Drug uptake in tumor of mouse xenografted with mouse B16 cells assessed per gram of tissue after 72 hrs. The class given is ADME, Neoplasm. The settings on record: in vivo.
Data set [6] in a line: Cytotoxicity against human IPC227F cells after 48 hrs using Hoechst 33342 dye-based fluorescence microplate reader. The class given is functional, cell-based. A digest of the protocol: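 Attached IPC227F human ocular melanoma cells were seeded and grown 24 h at 37 °C, 5% CO2, in DMEM with 10% fetal calf serum. Cells were then given fresh medium with increasing drug concentrations from DMSO stocks (DMSO final 0.025%) for 48 h, PBS-washed and frozen at -80 °C. Hoechst 33342 staining followed at room temperature in the dark. Fluorescence was read at 360/460 nm, survival was expressed as % of untreated control, and IC50 determined.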

The Kp is the ratio of the level in a tissue or fluid to that in plasma or blood. In the case of `CCN(CC)CCNC(=O)c1ccc(C(=O)N[C@@H](CC(C)C)C(=O)N[C@@H](CC(C)C)C(=O)N[C@H](C=O)CC(C)C)c([125I])c1`, the Kp in data set [1] was not below 1. For the same compound, the Drug uptake in data set [2] worked out at 2.7%; in data set [3], 1.2%; in data set [4], 1.2%.
Turning to `CCCN(CCC)CCCCNC(=O)c1ccc([125I])cc1`, the Drug uptake in data set [5] was 3.2%.
A word on the IC50: it is the midpoint of a concentration-inhibition curve. With `CCCN(CCC)CCNC(=O)c1ccc(C(=O)N[C@@H](CC(C)C)C(=O)N[C@@H](CC(C)C)C(=O)N[C@H](C=O)CC(C)C)cc1`, half-maximal inhibition in data set [6] (IC50) was put at 0.71 µM.
In data set [6], `CCCN(CCC)CCCCNC(=O)c1ccc(C(=O)N[C@@H](CC(C)C)C(=O)N[C@@H](CC(C)C)C(=O)N[C@H](C=O)CC(C)C)cc1` displayed an IC50 of 4.18 µM.
The same measure, in the same setting: the same measure for `CCN(CC)CCNC(=O)c1ccc(C(=O)N[C@@H](Cc2ccccc2)C(=O)N[C@H](/C=C/S(C)(=O)=O)CC(C)C)cc1`: 94.5 µM.
On the same count and under the same terms, the same measure for `CCN(CC)CCNC(=O)c1ccc(C(=O)N[C@@H](CC(C)C)C(=O)N[C@@H](CC(C)C)C(=O)N[C@H](/C=C/S(C)(=O)=O)CC(C)C)cc1`: 28.7 µM; for `CCN(CC)CCNC(=O)c1ccc(C(=O)N[C@@H](Cc2ccccc2)C(=O)N[C@@H](CC(C)C)C(=O)N[C@H](/C=C/S(C)(=O)=O)CC(C)C)cc1`: 120 µM; for `CCN(CC)CCNC(=O)c1ccc(C(=O)N[C@@H](Cc2ccccc2)C(=O)N[C@H](C=O)CC(C)C)cc1`: 20.9 µM.
On to `CCN(CC)CCNC(=O)c1ccc(C(=O)N[C@@H](CC(C)C)C(=O)N[C@@H](CC(C)C)C(=O)N[C@H](C=O)CC(C)C)cc1`, for which 0.64 µM corresponded to half-maximal inhibition in data set [6] (IC50).
On the same count and under the same terms, with `CCN(CC)CCNC(=O)c1ccc(C(=O)N[C@@H](Cc2ccccc2)C(=O)N[C@@H](CC(C)C)C(=O)N[C@H](C=O)CC(C)C)cc1` the figure was 11.9 µM; with `CC(C)C[C@@H](C=O)NC(=O)[C@H](CC(C)C)NC(=O)[C@H](CC(C)C)NC(=O)OCc1ccccc1` [MG-132] (Cbz-Leu-Leu-Leu-aldehyde), 0.077 µM.
